Source: PubChem (Broad Institute)
ERAP1 inh = blocks human ERAP1 aminopeptidase activity. Q9NZ08. recombinant ERAP1, Leu-AMC fluorescence, 60 min. inhibition, % at 10.7 µM. 340,000 tested, 0.15% active;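 active = mean replicate inhibition of at least 30%, or all replicates individually reaching that 30% level; inactive = mean below 30% and not every replicate reaching it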
FGF22 binding = shifts melting point of recombinant human FGF22 | Q9HCT0 | 340,000 tested, 1.5% active | activity (Tm shift, normalised), % at 9.99 µM | recombinant FGF22 thermal shift, SYPRO orange fluorescence; percent of sucrose octasulfate shift, DMSO zero | AID 651658;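 active = mean Tm shift, scaled 0 neutral to 100 positive control, at about 1.3% or above, every replicate too, limit read from the data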
PGC1a acetyl inh = lowers PGC1a acetylation signal in U2OS cells; AlphaScreen anti-acetyl-lysine; with virally co-expressed GCN5 acetyltransferase; inhibition, % at 15.6 µM; 350,000 tested, 0.17% active; AID 651687;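 active = every replicate shows inhibition of at least 40%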
FN deposit inh = fibronectin deposition inhibition | AID 743247 | inhibition, % at 12.6 µM | AH1F fibroblasts, Alexa488-fibronectin deposition fluorescence, overnight | 350,000 tested, 0.086% active;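 active = mean inhibition across replicates of 30% or more, regardless of how many single replicates reach that level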
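Material: AH1F fibroblast monolayer depositing Alexa488-labelled fibronectin into matrix / Amount: 10000 AH1F cells per well / Signal: fluorescence 485/525 nm / Medium: DMEM, 2% serum / Compound: single dose, pinned / Incubation: 1 h cell adhesion before compound, then overnight fibronectin incubation / Reagent: Alexa488-FN, 24 nM final / Read-out: inhibition of fibronectin deposition signal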
SIRT5 inh = inhibitors of human sirtuin-5 desuccinylase; Q9NXA8; Purified SirT5, succinyl-peptide AMC, trypsin-coupled fluorescence; inhibition, % at 15 µM; 330,000 tested, 1.1% active; AID 652115; in the data active = inhibition above about 15%
Each line names hits and unclear results; the compound was inactive in the other large screens. The list is not random: actives were taken first. Their share in the collection is about 2.2%.

Cc1ccc(CN(C)C[C@H]2OCc3cnnn3CCCC(=O)N([C@@H](C)CO)C[C@@H]2C)cc1	none
COc1cccc(/C=C2\SC(=S)N(C(C(=O)O)c3ccccc3)C2=O)c1OC (stereo not given)	none
O=C(Nc1cc(F)ccc1F)N1CCCCN2[C@H](CO)[C@H](c3ccc(-c4ccccc4)cc3)[C@H]2C1	SIRT5 inh 29 (no result: FN deposit inh)
CC12CCC(C(=O)NCCc3ccccc3)(OC1=O)C2(C)C (stereo not given)	SIRT5 inh 15
CC1=CC(=O)[C@@H](O)[C@@H](c2ccccc2Br)N1C	FN deposit inh active
COc1ccc(NC(=O)C2CCCN2C(=O)NCc2ccccc2)cc1OC (stereo not given)	none (no result: ERAP1 inh, FGF22 binding, PGC1a acetyl inh, SIRT5 inh)
COC(=O)C[C@@H]1CC[C@@H](NS(=O)(=O)c2ccccc2F)[C@H](CO)O1	none
COc1ccc(-c2nc3ccncc3[nH]2)cc1OC	FN deposit inh 30.1 (no result: ERAP1 inh, FGF22 binding, SIRT5 inh)
CCCCCCCCCCOC(=O)Cn1c(COc2ccccc2C)[n+](C)c2ccccc21	ERAP1 inh 32.9 (no result: FGF22 binding, PGC1a acetyl inh, FN deposit inh)
COc1cccc(C#Cc2ccc([C@H]3[C@H](CO)N4C(=O)CN(C(=O)C5CC5)C[C@@H]34)cc2)c1	none (no result: FGF22 binding, FN deposit inh)
COc1cccc(S(=O)(=O)N[C@H]2CC[C@H](CCNC(=O)Nc3cc(F)ccc3F)O[C@@H]2CO)c1	none
COC(=O)c1ccc(/C=N/Nc2nc(N3CCCCC3)nc(N3CCCCC3)n2)cc1	FGF22 binding 44 (no result: PGC1a acetyl inh)
C[C@@H]1CN([C@H](C)CO)C(=O)Cc2cc(NS(=O)(=O)c3cn(C)cn3)ccc2O[C@H]1CN(C)Cc1ccc(Cl)c(Cl)c1	none (no result: FN deposit inh)
c1ccc(CNC23CC4CC(CC(C4)C2)C3)nc1	FGF22 binding 43.0 (no result: PGC1a acetyl inh)
CC(C)c1cn(CC[C@H]2CC[C@H](NS(=O)(=O)c3ccccc3)[C@H](CO)O2)nn1	none (no result: FN deposit inh)
CC(C)c1ccc(N2C(=O)CSC23C(=O)N2CCCc4cccc3c42)cc1 (stereo not given)	SIRT5 inh 18 (no result: FN deposit inh)
Cn1ncc(Cl)c1C(=O)N/N=C/c1ccccn1	SIRT5 inh 22
CCc1ccc(NC(=O)c2sc3nc4n(c(=O)c3c2C)CCC4)cc1	none
COCC(=O)N1CC2(C1)CN(Cc1cc(F)ccc1F)[C@@H](CO)c1c2c2ccc(OC)cc2n1C	none (no result: FN deposit inh)
CCC(=O)Nc1ccc2c(c1)C(=O)N(C)C[C@@H](OC)[C@@H](C)CN(CC1CCCCC1)[C@@H](C)CO2	none
COC(=O)c1cc([N+](=O)[O-])c(-n2cncn2)c([N+](=O)[O-])c1	FGF22 binding 43 (no result: PGC1a acetyl inh)
O=C(NCCNc1ccc([N+](=O)[O-])cc1C(F)(F)F)c1ccccc1	FGF22 binding 43.0 (no result: PGC1a acetyl inh)
CC(C)NC(=O)Nc1ccc2c(c1)C(=O)N([C@@H](C)CO)C[C@H](C)[C@H](CN(C)Cc1ccc3c(c1)OCO3)OCCCC[C@@H](C)O2	none (no result: ERAP1 inh, SIRT5 inh)
CO[C@@H]1CN(C)C(=O)c2cc(NC(=O)c3ccc4c(c3)OCO4)ccc2OC[C@@H](C)N(CC2CC2)C[C@H]1C	PGC1a acetyl inh 105 (no result: FN deposit inh)
Cc1cc(C)nc(-n2ncc(C#N)c2N)n1	none (no result: PGC1a acetyl inh)
O=C(O)C(c1ccccc1)N1C(=O)/C(=C\c2ccc(-c3ccc(Br)cc3)o2)SC1=S (stereo not given)	SIRT5 inh 54
C[C@@H]1CN([C@H](C)CO)C(=O)c2cc(NC(=O)Nc3ccc(C(F)(F)F)cc3)ccc2O[C@@H](C)CCCCO[C@H]1CN(C)Cc1ccc2c(c1)OCO2	none
O=C1c2ccccc2[C@@]2(Cc3ccccc3N(Cc3ccccc3)C2=O)[C@H](c2ccc(CO)cc2)N1C1CCCCC1	none (no result: FN deposit inh)
O=C(C1CCCC1)N1CCCCN2[C@H](C1)[C@@H](c1ccc(-c3cccc(F)c3)cc1)[C@@H]2CO	none (no result: FN deposit inh)
C[C@H](CO)N1C[C@H](C)[C@@H](CN(C)Cc2cccc(C(=O)O)c2)Oc2cc(C#CCC3CCCC3)ccc2S1(=O)=O	SIRT5 inh 16 (no result: ERAP1 inh, FN deposit inh)
COc1ccc(CN(C)C[C@@H]2OCCCC[C@H](C)Oc3ccc(N(C)C)cc3C(=O)N([C@H](C)CO)C[C@H]2C)cc1	none (no result: ERAP1 inh, FGF22 binding, FN deposit inh, SIRT5 inh)
COc1ccc(S(=O)(=O)Nc2ccc3c(c2)C(=O)N([C@@H](C)CO)C[C@H](C)[C@H](CN(C)Cc2ccc(Cl)c(Cl)c2)O3)cc1	none (no result: FN deposit inh)
COc1cccc(C2Nc3ccc4ccccc4c3C3=C2C(=O)CCC3)c1O (stereo not given)	SIRT5 inh 22
C[C@@H]1CCCCO[C@H](CN(C)C(=O)C2CCCCC2)[C@@H](C)CN([C@@H](C)CO)C(=O)c2cc(NC(=O)NC3CCCCC3)ccc2O1	none
CCCS(=O)(=O)NC(=O)C1(C)CCN(C(=O)c2cccs2)C1 (stereo not given)	SIRT5 inh 20
CC(C)NC(=O)Nc1cccc2c1O[C@H](CN(C)S(=O)(=O)c1ccc(F)cc1)[C@H](C)CN([C@@H](C)CO)C2=O	none
Cc1ccn2c(NC3CCCCC3)c(-c3cccc(-c4cccc(Cl)c4)c3)nc2c1	SIRT5 inh 16
